Measurements as given in ChEMBL document CHEMBL1139350, “Modulation of Wnt signaling through inhibition of secreted frizzled-related protein I (sFRP-1) with N-substituted piperidinyl diphenylsulfonyl sulfonamides” (J Med Chem, 2009).

How the values were obtained:
Type in all cases: ADME, Microsome
[1] = Metabolic stability in human liver microsomes assessed as half life
Outline: (§1)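 Stability in human or rat liver microsomes with compound at 1 µM, from DMSO solution.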

[2] = Metabolic stability in rat liver microsomes assessed as half life; outline: as §1
[3] = Metabolic stability in human liver microsomes assessed as half life in presence of NADPH
Outline: (§2)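 Advanced stability in human or rat liver microsomes run with NADPH, with and without UDPGA, on compound from 1 µM DMSO solution.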

[4] = Metabolic stability in rat liver microsomes assessed as half life in presence of NADPH; outline: as §2

| SMILES | half-life [1] | half-life [2] | half-life [3] | half-life [4] |
| --- | --- | --- | --- | --- |
| CC(C)(C)OC(=O)N1CCC[C@H]1C(=O)N1CCC(NS(=O)(=O)c2cc(S(=O)(=O)c3ccccc3)ccc2C(F)(F)F)CC1 | > 1 min | > 1 min |  |  |
| CC(C)(C)CCN1CCC[C@H]1C(=O)N1CCC(NS(=O)(=O)c2cc(S(=O)(=O)c3ccccc3)ccc2C(F)(F)F)CC1 | > 5 min | > 8 min |  |  |
| CC(C)(C)CC(=O)N1CCC[C@H]1C(=O)N1CCC(NS(=O)(=O)c2cc(S(=O)(=O)c3ccccc3)ccc2C(F)(F)F)CC1 | > 1 min | > 3 min |  |  |
| O=S(=O)(NC1CCNCC1)c1cc(S(=O)(=O)c2ccccc2)ccc1C(F)(F)F |  |  | > 60 min | > 60 min |
| CC(C)(C)NC(=O)N1CCC[C@H]1C(=O)N1CCC(NS(=O)(=O)c2cc(S(=O)(=O)c3ccccc3)ccc2C(F)(F)F)CC1 | > 2 min | > 3 min |  |  |
